Results on five compounds are retold here after ChEMBL document CHEMBL1828592, “Synthesis and anti-microbial activity of some 1- substituted amino-4,6-dimethyl-2-oxo-pyridine-3-carbonitrile derivatives” (2011).

Test [1] concerns Syncephalastrum racemosum. Kind of test: Antifungal activity against Syncephalastrum racemosum RCMB 005003 at 30 ug/ml after 3 to 4 days by agar well diffusion method. The format is functional. The conditions noted are these: read-out: IZ. The procedure, abridged:
(§1)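 Reference antifungal tested at 30 μg/mL, 100 μL per well, on Sabouraud dextrose agar spread with 0.1 mL of a fungal culture at about 10^5 CFU/mL. Wells were bottom-sealed with 0.8% soft agar. Incubated 30 °C, 3–4 days. Inhibition zone (mm) measured three times by caliper and averaged; mean ± SD.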
(In general: Agar diffusion results depend on both activity and mobility in agar.)

Test [2] has as its system Geotrichum candidum. As to the kind of experiment: Antifungal activity against Geotrichum candidum RCMB 052006 at 30 ug/ml after 3 to 4 days by agar well diffusion method. The class given is functional. The settings on record: read-out: IZ. The procedure, abridged:
as §1

In test [3] the test system is Aspergillus fumigatus. Kind of test: Antifungal activity against Aspergillus fumigatus RCMB 002003 at 30 ug/ml after 3 to 4 days by agar well diffusion method. The format is functional. The settings on record: read-out: IZ. An outline of the steps:
as §1

For test [4], the system named is Candida albicans. As to the kind of experiment: Antifungal activity against Candida albicans RCMB 005002 at 30 ug/ml after 3 to 4 days by agar well diffusion method. The class given is functional. The conditions noted are these: read-out: IZ. The procedure, abridged: as §1
For test [5], the system named is Staphylococcus aureus. As to the kind of experiment: Antibacterial activity against Staphylococcus aureus RCMB 000106 at 30 ug/ml after 24 hrs by diffusion agar technique. The class given is functional. The conditions noted are these: RCMB 000106, 24 h, read-out: IZ. An outline of the steps:
(§2)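 Reference antibiotic tested at 30 μg/mL, 100 μL per 6 mm well in agar diffusion on nutrient agar (pH 7.0) seeded with approx. 10^4–10^6 CFU/mL bacteria. Incubated 37 °C for 24 h. Inhibition zone beyond well diameter (mm) read by caliper in triplicate and averaged; mean ± SD.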

Test [6] has as its system Pseudomonas aeruginosa. As to the kind of experiment: Antibacterial activity against Pseudomonas aeruginosa RCMB 000102 at 30 ug/ml after 24 hrs by diffusion agar technique. The format is functional. The settings on record: RCMB 000102, 24 h, read-out: IZ. The procedure, abridged:
as §2

Test [7] has as its system Bacillus subtilis. Kind of test: Antibacterial activity against Bacillus subtilis RCMB 000107 at 30 ug/ml after 24 hrs by diffusion agar technique. The class given is functional. The conditions noted are these: RCMB 000107, 24 h, read-out: IZ. The procedure, abridged: as §2
Test [8] deals with Escherichia coli. As to the kind of experiment: Antibacterial activity against Escherichia coli RCMB 000103 at 30 ug/ml after 24 hrs by diffusion agar technique. The class given is functional. The conditions noted are these: RCMB 000103, 24 h, read-out: IZ. An outline of the steps:
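Agar well diffusion on nutrient agar (pH 7.0) spread with centrifuged bacterial pellets from a 24 h culture, about 10^4–10^6 CFU/mL. Wells receive 100 µL of sample in DMSO: tested samples at 10 mg/mL, standard antibiotic at 30 μg/mL, DMSO as control. Incubation is 37 °C for 24 h. Inhibition zone in mm beyond the 6 mm well is measured three times by caliper and averaged. Three runs, mean ± SD.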

The subject of test [9] is Escherichia coli. As to the kind of experiment: Antibacterial activity against Escherichia coli RCMB 000103 at 10 mg/ml after 24 hrs by diffusion agar technique. The format is functional. The conditions noted are these: RCMB 000103, 24 h, read-out: IZ. An outline of the steps: (§3)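 Agar well diffusion: 24 h bacterial culture pellets (approx. 10^4–10^6 CFU/mL) spread on nutrient agar, pH 7.0. Wells (6 mm) loaded with 100 μL sample at 10 mg/mL in DMSO; DMSO control. Incubated 37 °C, 24 h. Inhibition zone (mm, beyond well) measured three times by caliper and averaged; three runs per strain; mean ± SD.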

The test system of test [10] is Aspergillus fumigatus. Kind of test: Antifungal activity against Aspergillus fumigatus RCMB 002003 at 10 mg/ml after 3 to 4 days by agar well diffusion method. The class given is functional. The settings on record: read-out: IZ. An outline of the steps: (§4)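 Patient-isolated fungi, purified by single-spore isolation, were grown 3–4 days in Sabouraud dextrose broth to about 10^5 CFU/mL. 0.1 mL was spread on Sabouraud dextrose agar. Wells were sealed at the bottom with 0.8% soft agar and loaded with 100 μL sample (10 mg/mL, DMSO); DMSO was the control. Incubated 30 °C, 3–4 days. Zone read three times by caliper and averaged; mean ± SD.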

The test system of test [11] is Geotrichum candidum. Kind of test: Antifungal activity against Geotrichum candidum RCMB 052006 at 10 mg/ml after 3 to 4 days by agar well diffusion method. The format is functional. The conditions noted are these: read-out: IZ. An outline of the steps: as §4
The subject of test [12] is Staphylococcus aureus. As to the kind of experiment: Antibacterial activity against Staphylococcus aureus RCMB 000106 at 10 mg/ml after 24 hrs by diffusion agar technique. The format is functional. The settings on record: RCMB 000106, 24 h, read-out: IZ. The procedure, abridged:
as §3

For test [13], the system named is Pseudomonas aeruginosa. Kind of test: Antibacterial activity against Pseudomonas aeruginosa RCMB 000102 at 10 mg/ml after 24 hrs by diffusion agar technique. The class given is functional. The procedure, abridged:
as §3

Test [14] concerns Bacillus subtilis. Kind of test: Antibacterial activity against Bacillus subtilis RCMB 000107 at 10 mg/ml after 24 hrs by diffusion agar technique. The settings on record: RCMB 000107, 24 h, read-out: IZ. The class given is functional. An outline of the steps:
as §3

Test [15] has as its system Candida albicans. Kind of test: Antifungal activity against Candida albicans RCMB 005002 at 10 mg/ml after 3 to 4 days by agar well diffusion method. The settings on record: read-out: IZ. The format is functional. The procedure, abridged:
as §4

Test [16] concerns Syncephalastrum racemosum. Kind of test: Antifungal activity against Syncephalastrum racemosum RCMB 005003 at 10 mg/ml after 3 to 4 days by agar well diffusion method. The format is functional, organism-based. The procedure, abridged:
as §4

Each structure is given as a SMILES string. The source made the active and inactive calls. The calls are words filed in the database; no cut-off is given here.

As to `CCC(C)n1ncn(-c2ccc(N3CCN(c4ccc(OCC5COC(Cn6cncn6)(c6ccc(Cl)cc6Cl)O5)cc4)CC3)cc2)c1=O` (centres undefined) [ITRACONAZOLE], the zone of inhibition at 30 µg/mL is 22 mm in test [1], 27 mm in the test on Geotrichum candidum [2], 28 mm with Aspergillus fumigatus [3] and 26 mm in the test with Candida albicans [4].

Regarding `Clc1ccccc1C(c1ccccc1)(c1ccccc1)n1ccnc1` [CLOTRIMAZOLE], the zone of inhibition at 30 µg/mL came out at 20 mm in [1], 23 mm with Geotrichum candidum [2], 26 mm with Aspergillus fumigatus [3] and 18 mm in the test with Candida albicans [4].

Consider `CC1(C)S[C@@H]2[C@H](NC(=O)Cc3ccccc3)C(=O)N2[C@H]1C(=O)O` [PENICILLIN G], for which the zone of inhibition at 30 µg/mL came to 29.5 mm in the test on Staphylococcus aureus [5], 28.3 mm in the test on Pseudomonas aeruginosa [6], 32.6 mm in the test on Bacillus subtilis [7] and 33.6 mm with Escherichia coli [8].

On to `CN[C@@H]1[C@H](O[C@H]2[C@H](O[C@H]3[C@H](O)[C@@H](O)[C@H](N=C(N)N)[C@@H](O)[C@@H]3N=C(N)N)O[C@@H](C)[C@]2(O)C=O)O[C@@H](CO)[C@H](O)[C@H]1O` [STREPTOMYCIN], for which the zone of inhibition at 30 µg/mL in the test with Staphylococcus aureus [5] was 25 mm; in the test with Pseudomonas aeruginosa [6] it was 24 mm; in the test on Bacillus subtilis [7], 29 mm; with Escherichia coli [8], 25 mm.

As to `Cc1cc(C)n(N/C=C(\Nn2c(C)cc(C)c(C#N)c2=O)c2ccccc2)c(=O)c1C#N`, the zone of inhibition at 10000 µg/mL with Escherichia coli [9] is 11.5 mm; in the test on Aspergillus fumigatus [10] it was 10 mm; in the test with Geotrichum candidum [11], 12 mm; with Staphylococcus aureus [12], 15 mm; in the test on Bacillus subtilis [14] it was 13.5 mm; in the test with Candida albicans [15], 11 mm. Besides, the “inhibition zone (IZ)” value (in the test on Pseudomonas aeruginosa [13]; in test [16]) was “inactive” in each case.
